{"source": "ChEMBL document CHEMBL3621151", "about": "“Orally bioavailable Syk inhibitors with activity in a rat PK/PD model” (Bioorg Med Chem Lett, 2015)", "key": {"Liver microsome [1]": {"system": "Liver microsome", "assay": "Drug metabolism in rat liver microsomes assessed as pyrazole hydroxylation", "type": "ADME"}, "Rattus norvegicus [2]": {"system": "Rattus norvegicus", "assay": "In vivo inhibition of Syk in Lewis rat assessed as reduction in antiCD32-antibody-induced SLP76 phosphorylation in peripheral blood monocytes at 3 mg/kg, po measured after 4 hrs relative to vehicle-treated control", "type": "functional", "procedure,_shortened": "(§1)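 Lewis rats were given a single oral dose of 3 mg/kg. Blood was sampled at 2, 4, 8 and 24 h for compound levels. Ex vivo, peripheral blood monocytes were stimulated through FcγR with anti-CD32 antibody, and SLP76 phosphorylation was quantified as % pSLP76.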"}, "[3]": {"assay": "Drug uptake in Lewis rat blood at 3 mg/kg, po measured after 8 hrs", "type": "ADME, organism-based", "conditions": "read-out: Drug uptake", "procedure,_shortened": "as §1"}, "Liver": {"system": "Liver", "assay": "Drug level in rat liver at 1 mg/kg, iv", "type": "ADME, organism-based", "conditions": "in vivo", "procedure,_shortened": "(§2)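 Rats received a single iv dose of 1 mg/kg. Compound concentrations were measured in blood, liver and kidney and expressed as ng/g.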"}, "[4]": {"assay": "Oral bioavailability in Sprague-Dawley rat at 3 mg/kg administered as cassette dosing", "type": "ADME, organism-based", "conditions": "in vivo", "procedure,_shortened": "(§3)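 Cassette dosing in Sprague Dawley rats: iv 1 mg/kg in NMP/PEG200 (3:7) and po 3 mg/kg in CMC/water/Tween (0.5:99:0.5). Dose-normalized values are marked as such.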"}, "Liver microsome [5]": {"system": "Liver microsome", "assay": "Drug metabolism in rat liver microsomes assessed as pyrazole N-demethylation", "type": "ADME"}, "[6]": {"assay": "Volume of distribution at steady state in Sprague-Dawley rat at 1 mg/kg, iv and 3 mg/kg, po administered as cassette dosing", "type": "ADME, organism-based", "conditions": "in vivo, read-out: Vdss", "procedure,_shortened": "as §3"}, "Aurora kinase B": {"target": "Aurora kinase B (Homo sapiens, UniProt Q96GD4)", "sequence (Q96GD4 whole entry)": "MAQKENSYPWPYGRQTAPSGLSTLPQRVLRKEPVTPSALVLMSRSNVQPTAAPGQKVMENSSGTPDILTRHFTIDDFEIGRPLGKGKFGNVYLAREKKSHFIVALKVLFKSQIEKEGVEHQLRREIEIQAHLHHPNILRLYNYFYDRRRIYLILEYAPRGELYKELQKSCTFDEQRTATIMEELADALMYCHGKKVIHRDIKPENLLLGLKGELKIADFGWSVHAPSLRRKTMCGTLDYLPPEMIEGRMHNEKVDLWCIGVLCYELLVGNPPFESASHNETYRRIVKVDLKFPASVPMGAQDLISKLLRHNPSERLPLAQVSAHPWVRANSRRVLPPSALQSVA", "assay": "Inhibition of aurora B kinase (unknown origin) by cell based assay"}, "Liver microsome [7]": {"system": "Liver microsome", "assay": "Drug metabolism in rat liver microsomes assessed as lactam hydroxylation", "type": "ADME"}, "Kidney": {"system": "Kidney", "assay": "Drug level in rat kidney at 1 mg/kg, iv", "type": "ADME, organism-based", "conditions": "in vivo", "procedure,_shortened": "as §2"}, "[8]": {"assay": "Toxicity in micronucleus (unknown origin) by micronucleus test"}, "[9]": {"target": "T1, Voltage-gated inwardly rectifying potassium channel KCNH2 (Homo sapiens, UniProt Q12809)", "T1 sequence (Q12809 whole entry)": "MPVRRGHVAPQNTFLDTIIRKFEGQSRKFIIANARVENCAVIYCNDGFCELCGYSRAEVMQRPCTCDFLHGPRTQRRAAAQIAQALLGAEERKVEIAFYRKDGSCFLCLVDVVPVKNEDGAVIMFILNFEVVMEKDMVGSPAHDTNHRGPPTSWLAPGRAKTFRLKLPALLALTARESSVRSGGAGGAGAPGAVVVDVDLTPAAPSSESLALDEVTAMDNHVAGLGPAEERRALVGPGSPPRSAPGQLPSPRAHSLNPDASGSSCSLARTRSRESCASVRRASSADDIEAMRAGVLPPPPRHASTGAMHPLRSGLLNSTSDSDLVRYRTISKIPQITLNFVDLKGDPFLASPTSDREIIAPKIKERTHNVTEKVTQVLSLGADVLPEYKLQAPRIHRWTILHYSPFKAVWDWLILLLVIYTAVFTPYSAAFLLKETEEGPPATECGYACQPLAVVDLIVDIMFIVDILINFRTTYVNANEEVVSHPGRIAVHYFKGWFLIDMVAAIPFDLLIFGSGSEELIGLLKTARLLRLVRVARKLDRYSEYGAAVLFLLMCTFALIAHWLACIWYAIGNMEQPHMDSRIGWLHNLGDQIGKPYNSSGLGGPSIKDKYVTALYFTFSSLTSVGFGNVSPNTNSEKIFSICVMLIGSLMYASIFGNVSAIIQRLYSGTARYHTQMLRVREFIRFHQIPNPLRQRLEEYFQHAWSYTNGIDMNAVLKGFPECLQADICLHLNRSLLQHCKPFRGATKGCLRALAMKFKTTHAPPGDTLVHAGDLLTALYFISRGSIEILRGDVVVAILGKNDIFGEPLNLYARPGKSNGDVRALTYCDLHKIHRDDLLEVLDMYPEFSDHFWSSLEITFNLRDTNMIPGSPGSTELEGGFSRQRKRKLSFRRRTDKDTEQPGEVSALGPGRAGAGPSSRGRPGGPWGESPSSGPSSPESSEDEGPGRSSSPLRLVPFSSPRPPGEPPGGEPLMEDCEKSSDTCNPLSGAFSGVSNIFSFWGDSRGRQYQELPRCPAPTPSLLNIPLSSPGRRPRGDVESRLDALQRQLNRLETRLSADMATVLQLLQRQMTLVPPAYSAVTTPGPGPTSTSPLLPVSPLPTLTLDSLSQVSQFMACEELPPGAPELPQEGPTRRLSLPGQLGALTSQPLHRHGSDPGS", "assay": "Inhibition of human ERG by automated patch clamp assay"}, "Salmonella typhimurium": {"system": "Salmonella typhimurium", "assay": "Toxicity in Salmonella typhimurium by Ames test", "type": "organism-based", "conditions": "salmonella enterica subsp. enterica serovar typhimurium"}, "Liver microsome [10]": {"system": "Liver microsome", "assay": "Drug metabolism in human liver microsomes assessed as pyrazole N-demethylation", "type": "ADME"}, "Liver microsome [11]": {"system": "Liver microsome", "assay": "Drug metabolism in human liver microsomes assessed as pyrazole hydroxylation", "type": "ADME"}, "Blood": {"system": "Blood", "assay": "Drug level in rat blood at 1 mg/kg, iv", "type": "ADME, organism-based", "conditions": "in vivo", "procedure,_shortened": "as §2"}, "[12]": {"assay": "Mean residence time in Sprague-Dawley rat at 1 mg/kg, iv and 3 mg/kg, po administered as cassette dosing", "type": "ADME, organism-based", "conditions": "in vivo", "procedure,_shortened": "as §3"}, "[13]": {"assay": "Clearance in Sprague-Dawley rat at 1 mg/kg, iv and 3 mg/kg, po administered as cassette dosing", "type": "ADME, organism-based", "conditions": "in vivo", "procedure,_shortened": "as §3"}, "[14]": {"assay": "Drug uptake in Lewis rat blood at 3 mg/kg, po measured after 24 hrs", "type": "ADME, organism-based", "conditions": "read-out: Drug uptake", "procedure,_shortened": "as §1"}, "[15]": {"target": "T2, Tyrosine-protein kinase SYK (Homo sapiens, UniProt P43405)", "assay": "Inhibition of Syk in anti-CD32 stimulated CD14+ human monocytes in presence of 90% human blood assessed as phospho-SLP76 level preincubated for 30 mins followed by anti-CD32 stimulation measured after 5 mins by flow cytometric analysis"}, "[16]": {"target": "T2, Tyrosine-protein kinase SYK"}, "Aurora kinase A": {"target": "T3, Aurora kinase A (Homo sapiens, UniProt O14965)", "T3 sequence (O14965 whole entry)": "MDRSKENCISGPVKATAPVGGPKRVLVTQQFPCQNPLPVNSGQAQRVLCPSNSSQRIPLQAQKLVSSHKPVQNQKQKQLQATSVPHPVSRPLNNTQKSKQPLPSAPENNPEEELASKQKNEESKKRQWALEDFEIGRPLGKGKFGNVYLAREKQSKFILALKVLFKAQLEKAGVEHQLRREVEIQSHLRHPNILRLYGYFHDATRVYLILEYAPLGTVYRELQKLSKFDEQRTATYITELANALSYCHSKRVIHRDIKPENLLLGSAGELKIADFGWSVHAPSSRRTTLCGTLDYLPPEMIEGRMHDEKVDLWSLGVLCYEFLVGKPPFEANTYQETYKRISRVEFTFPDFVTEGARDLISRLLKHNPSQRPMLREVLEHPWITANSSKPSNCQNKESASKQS", "assay": "Inhibition of aurora A kinase (unknown origin) by enzymatic assay"}, "[17]": {"target": "T2, Tyrosine-protein kinase SYK", "assay": "Inhibition of Syk in anti-igM stimulated human Ramos B cells assessed as phospho-BLNK level preincubated for 30 mins followed by anti-IgM stimulation measured after 15 mins by flow cytometric analysis", "type": "cell-based"}, "Rattus norvegicus [18]": {"system": "Rattus norvegicus", "assay": "In vivo inhibition of Syk in Lewis rat assessed as reduction in antiCD32-antibody-induced SLP76 phosphorylation in peripheral blood monocytes at 3 mg/kg, po measured after 2 hrs relative to vehicle-treated control", "type": "functional", "procedure,_shortened": "as §1"}, "Rattus norvegicus [19]": {"system": "Rattus norvegicus", "assay": "In vivo inhibition of Syk in Lewis rat assessed as reduction in antiCD32-antibody-induced SLP76 phosphorylation in peripheral blood monocytes at 3 mg/kg, po measured after 24 hrs relative to vehicle-treated control", "type": "functional, organism-based", "procedure,_shortened": "as §1"}, "Rattus norvegicus [20]": {"system": "Rattus norvegicus", "assay": "In vivo inhibition of Syk in Lewis rat assessed as reduction in antiCD32-antibody-induced SLP76 phosphorylation in peripheral blood monocytes at 3 mg/kg, po measured after 8 hrs relative to vehicle-treated control", "type": "functional", "procedure,_shortened": "as §1"}, "[21]": {"assay": "Drug uptake in Lewis rat blood at 3 mg/kg, po measured after 2 hrs", "type": "ADME, organism-based", "conditions": "read-out: Drug uptake", "procedure,_shortened": "as §1"}, "Rattus norvegicus [22]": {"system": "Rattus norvegicus", "assay": "Dose normalized Cmax in Sprague-Dawley rat at 1 mg/kg, iv and 3 mg/kg, po administered as cassette dosing", "type": "ADME, organism-based", "conditions": "in vivo", "procedure,_shortened": "as §3"}, "Liver microsome [23]": {"system": "Liver microsome", "assay": "Drug metabolism in human liver microsomes assessed as lactam hydroxylation", "type": "ADME"}, "[24]": {"target": "T1, Voltage-gated inwardly rectifying potassium channel KCNH2", "assay": "Inhibition of human ERG by binding assay"}, "[25]": {"assay": "Drug uptake in Lewis rat blood at 3 mg/kg, po measured after 4 hrs", "type": "ADME, organism-based", "conditions": "read-out: Drug uptake", "procedure,_shortened": "as §1"}}, "note": "Active and inactive are the calls of the source. No cut-off for these calls is given here.", "data": [{"smiles": "C[C@@H](Oc1nc(-c2cnn(C(F)F)c2)cc2ncsc12)[C@H]1CNC(=O)O1", "values": [{"measurement": "Drug metabolism", "setting": "Liver microsome [1]", "value": "metabolite_detected"}, {"measurement": "inhibition in vivo at 3 mg/kg", "setting": "Rattus norvegicus [2]", "value": 79, "unit": "%"}, {"measurement": "concentration at 8 h", "setting": "[3]", "value": 0.827, "unit": "µM"}, {"measurement": "Drug uptake", "setting": "Liver", "value": 2134, "unit": "ng/g"}, {"measurement": "bioavailability", "setting": "[4]", "value": 88, "unit": "%"}, {"measurement": "Drug metabolism", "setting": "Liver microsome [5]", "value": "metabolite_detected"}, {"measurement": "Vd", "setting": "[6]", "value": 1.3, "unit": "L/kg"}, {"measurement": "IC50", "setting": "Aurora kinase B", "value": 0.11, "unit": "µM"}, {"measurement": "Drug metabolism", "setting": "Liver microsome [7]", "value": "metabolite_detected"}, {"measurement": "Drug uptake", "setting": "Kidney", "value": 1433, "unit": "ng/g"}, {"measurement": "Activity", "setting": "[8]", "value": "Toxic"}, {"measurement": "IC50", "setting": "[9]", "value": "> 30", "unit": "µM"}, {"measurement": "Activity", "setting": "Salmonella typhimurium", "value": "Non-toxic"}, {"measurement": "Drug metabolism", "setting": "Liver microsome [10]", "value": "metabolite_detected"}, {"measurement": "Drug metabolism", "setting": "Liver microsome [11]", "value": "metabolite_detected"}, {"measurement": "Drug uptake", "setting": "Blood", "value": 1014, "unit": "ng/g"}, {"measurement": "MRT", "setting": "[12]", "value": 6, "unit": "h"}, {"measurement": "clearance", "setting": "[13]", "value": 0.24, "unit": "L/h/kg"}, {"measurement": "concentration at 24 h", "setting": "[14]", "value": 0.04, "unit": "µM"}, {"measurement": "IC50", "setting": "[15]", "value": 0.522, "unit": "µM"}, {"measurement": "IC50", "setting": "[16]", "value": 0.038, "unit": "µM"}, {"measurement": "IC50", "setting": "Aurora kinase A", "value": 0.057, "unit": "µM"}, {"measurement": "IC50", "setting": "[17]", "value": 0.284, "unit": "µM"}, {"measurement": "inhibition in vivo at 3 mg/kg", "setting": "Rattus norvegicus [18]", "value": 78, "unit": "%"}, {"measurement": "inhibition", "setting": "Rattus norvegicus [19]", "value": "inactive"}, {"measurement": "inhibition in vivo at 3 mg/kg", "setting": "Rattus norvegicus [20]", "value": 60, "unit": "%"}, {"measurement": "concentration at 2 h", "setting": "[21]", "value": 1.93, "unit": "µM"}, {"measurement": "Cmax/dose", "setting": "Rattus norvegicus [22]", "value": 0.917, "unit": "µM"}, {"measurement": "Drug metabolism", "setting": "Liver microsome [23]", "value": "metabolite_detected"}, {"measurement": "IC50", "setting": "[24]", "value": "> 30", "unit": "µM"}, {"measurement": "concentration at 4 h", "setting": "[25]", "value": 1.34, "unit": "µM"}]}]}
